≈ marks a conversion by molar mass, not a printed value.
Legend:
[1] = Antitumor activity in vivo against the 6C3HED lymphosarcoma dosed for 10 days at 150 mg/kg; type: functional; conditions: Mus musculus, 192 h, in the assay text read “dosed for 8 days” for “dosed for 10 days”
Outline: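 Tumor fragments (about 1–2 mm) implanted sc via trochar into a subaxillary site of syngeneic mice (C3H, C57BL/6, Balb/C or DBA/2) or Holtz rats. Groups were 7–10 randomized animals. Compound was suspended in 2.5% Emulphor in 0.9% saline and given orally by gavage or ip, usually from the day after implantation. Tumor volume versus untreated controls was measured one day after the final dose and reported as % inhibition. Scoring bands: +++ 95–100%, ++ 80–94%.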

[2] = system: CCRF-CEM; experiment: Concentration required to inhibit growth of CCRF-CEM cells in culture for 72 hr to 50% of control growth; type: functional, cell-based; conditions: Homo sapiens
[3] = system: Rattus norvegicus; experiment: Hypoglycemic activity expressed as (Maximum reduction in blood glucose in mg/dL relative to predosing glucose level)/(time in hours at which maximum reduction occurred); type: functional
Outline: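 Fed male Sprague-Dawley rats (175–200 g), four per compound, received a single oral gavage dose of 200 mg/kg suspended in 5% acacia. Tail blood was sampled before dosing and at 1, 2, 3 and 5 h, and glucose was measured by glucose oxidase/peroxidase colorimetry. Each rat served as its own control. Value = maximum fall from predose glucose (mg/dL) divided by the hour at which that maximum occurred.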

[4] = Antitumor activity in vivo against the 6C3HED lymphosarcoma, dosed for 8 days at 300 mg/kg; conditions: Mus musculus, 192 h
[5] = Antitumor activity in vivo against the 6C3HED lymphosarcoma dosed for 8 days at 150 mg/kg; conditions: Mus musculus, 192 h

Compound | inhibition in vivo at 150 mg/kg [1] | IC50 [2] | Ratio [3] | inhibition in vivo at 300 mg/kg [4] | inhibition in vivo at 150 mg/kg [5]
O=C(Nc1ccc(C(F)(F)F)cc1)NS(=O)(=O)c1cccc(C(F)(F)F)c1 | 39% | 15.6 µg/mL (≈ 37.8 µM) | – | – | –
Cc1ccc(S(=O)(=O)NC(=O)Nc2cc(Cl)c(Cl)c(Cl)c2)cc1 | – | > 20 µg/mL | 0 | 44% | –
Cc1ccc(S(=O)(=O)NC(=O)Nc2ccc3c(c2)OCO3)cc1 | – | > 20 µg/mL | – | 54% | –
Cc1ccc(S(=O)(=O)NC(=O)Sc2ccc(Cl)cc2)cc1 | 33% | 0.9 µg/mL (≈ 2.63 µM) | – | – | –
Cc1ccc(S(=O)(=O)NC(=O)Nc2ccc(Cl)cc2Cl)cc1 | – | > 20 µg/mL | – | 39% | –
Cc1ccc(S(=O)(=O)NC(=O)Nc2ccc(Br)cc2)cc1 | – | 8.2 µg/mL (≈ 22.2 µM) | – | – | 100%
O=C(Nc1ccc(Cl)cc1)NS(=O)(=O)c1ccc2c(c1)CCCC2 | – | 14.6 µg/mL (≈ 40 µM) | – | 70% | –
O=C(Nc1ccc(C(F)(F)F)cc1)NS(=O)(=O)c1ccc(Cl)c(Cl)c1 | 85% | 15.5 µg/mL (≈ 37.5 µM) | – | – | –
COc1ccc(S(=O)(=O)NC(=O)Nc2ccc(Br)cc2)cc1 | 99% | 14.3 µg/mL (≈ 37.1 µM) | – | – | –
Cc1ccc(S(=O)(=O)NC(=O)Nc2ccccc2Cl)cc1 | – | > 20 µg/mL | – | 1% | –
Cc1ccccc1S(=O)(=O)NC(=O)Nc1ccc(C(F)(F)F)cc1 | 67% | 13.7 µg/mL (≈ 38.2 µM) | – | – | –
Cc1ccc(S(=O)(=O)NC(=O)Nc2nc(C)cc(C)n2)cc1 | – | > 20 µg/mL | – | 0% | –
Cc1ccc(S(=O)(=O)NC(=O)Nc2ccc([N+](=O)[O-])cc2)cc1 | – | 7.4 µg/mL (≈ 22.1 µM) | – | 34% | –
Cc1ccc(S(=O)(=O)NC(=O)Nc2ccc(F)c(F)c2)cc1 | – | 12.8 µg/mL (≈ 39.2 µM) | – | 60% | –
CC(C)(C)c1ccc(S(=O)(=O)NC(=O)Nc2ccc(Cl)cc2)cc1 | – | 13.5 µg/mL (≈ 36.8 µM) | – | 84% | –
CCCCOC(=O)c1ccc(NC(=O)NS(=O)(=O)c2ccc(C)cc2)cc1 | – | > 20 µg/mL | – | 0% | –
O=C(Nc1ccc(Cl)cc1)NS(=O)(=O)c1cccc(Cl)c1 | 98% | 9 µg/mL (≈ 26.1 µM) | – | – | –
COc1ccc(S(=O)(=O)NC(=O)Nc2ccc(C(F)(F)F)cc2)cc1 | – | 8 µg/mL (≈ 21.4 µM) | – | – | 100%
COc1ccc(NC(=O)NS(=O)(=O)c2ccc(C)cc2)cc1OC | – | > 20 µg/mL | – | 12% | –
COC(=O)c1ccc(S(=O)(=O)NC(=O)Nc2ccc(C(F)(F)F)cc2)cc1 | 0% | 2.6 µg/mL (≈ 6.46 µM) | – | – | –
Cc1ccc(S(=O)(=O)NC(=O)Nc2ccccc2C)cc1 | – | > 20 µg/mL | – | 32% | –

Compound | inhibition in vivo at 150 mg/kg [1] | IC50 [2] | Ratio [3] | inhibition in vivo at 300 mg/kg [4] | inhibition in vivo at 150 mg/kg [5]
Cc1ccc(S(=O)(=O)NC(=O)Oc2ccc(Cl)cc2)cc1 | – | > 20 µg/mL | – | 43% | –
CCc1ccc(S(=O)(=O)NC(=O)Nc2ccc(Cl)cc2)cc1 | – | 7.5 µg/mL (≈ 22.1 µM) | – | – | 100%
O=C(Nc1ccc(Br)cc1)NS(=O)(=O)c1ccc(Br)cc1 | – | 14.1 µg/mL (≈ 32.5 µM) | – | – | 100%
O=C(Nc1ccc(Cl)c(Cl)c1)NS(=O)(=O)c1ccc(Cl)cc1 | 85% | 9.9 µg/mL (≈ 26.1 µM) | – | – | –
Cc1ccc(S(=O)(=O)NC(=O)NC2CCC(C)CC2)cc1 (centres undefined) | – | > 20 µg/mL | – | 2% | –
O=C(Nc1ccc(Cl)c(Cl)c1)NS(=O)(=O)c1ccc2c(c1)CCC2 | – | 9.1 µg/mL (≈ 23.6 µM) | – | 97% | –
Cc1ccc(S(=O)(=O)NC(=O)Nc2ccc(F)cc2)cc1 | – | 17.4 µg/mL (≈ 56.4 µM) | – | 95% | –
Cc1ccc(S(=O)(=O)NC(=O)Nc2ccc(Cl)cc2)cc1C | – | 13.6 µg/mL (≈ 40.1 µM) | – | 100% | –
Cc1ccc(S(=O)(=O)NC(=O)Nc2ccc(CC#N)cc2)cc1 | – | > 20 µg/mL | – | 10% | –
O=C(Nc1ccc(Br)cc1)NS(=O)(=O)c1ccccc1 | 82% | 7.1 µg/mL (≈ 20 µM) | – | – | –
O=C(Nc1ccc(Cl)cc1)NS(=O)(=O)c1ccc2c(c1)CCO2 | – | 16.1 µg/mL (≈ 45.6 µM) | – | 94% | –
Cc1ccc(S(=O)(=O)NC(=O)N(C)c2ccc(Cl)cc2)cc1 | – | > 20 µg/mL | – | 30% | –
O=C(Nc1ccc(Cl)c(Cl)c1)NS(=O)(=O)c1ccccc1 | – | 1.5 µg/mL (≈ 4.35 µM) | – | – | 100%
CC(=O)c1ccc(S(=O)(=O)NC(=O)Nc2ccc(Cl)cc2)cc1 | – | 16.9 µg/mL (≈ 47.9 µM) | – | 55% | –
Cc1ccc(S(=O)(=O)NC(=O)Nc2cccnc2)cc1 | – | > 20 µg/mL | – | 1% | –
Cc1ccc(S(=O)(=O)NC(=O)Nc2ccccn2)cc1 | – | > 20 µg/mL | – | 2% | –
Cc1ccc(S(=O)(=O)NC(=O)Nc2ccc3c(c2)C(=O)CC3)cc1 | – | > 20 µg/mL | – | 0% | –
Cc1ccc(S(=O)(=O)NC(=O)Nc2cc(Cl)c(Cl)cc2C)cc1 | – | 16 µg/mL (≈ 42.9 µM) | – | 15% | –
O=C(Nc1ccc(Cl)cc1)NS(=O)(=O)c1ccccc1 | – | 3.8 µg/mL (≈ 12.2 µM) | – | – | 100%
N#Cc1cccc(S(=O)(=O)NC(=O)Nc2ccc(Cl)cc2)c1 | – | 13.1 µg/mL (≈ 39 µM) | – | 19% | –
Cc1ccc(S(=O)(=O)NC(=O)Nc2ccc(Cl)cc2C(F)(F)F)cc1 | – | > 20 µg/mL | – | 24% | –

Compound | inhibition in vivo at 150 mg/kg [1] | IC50 [2] | Ratio [3] | inhibition in vivo at 300 mg/kg [4] | inhibition in vivo at 150 mg/kg [5]
CCOc1cccc(NC(=O)NS(=O)(=O)c2ccc(C)cc2)c1 | – | > 20 µg/mL | – | 6% | –
O=C(Nc1ccc(Cl)cc1)NS(=O)(=O)c1ccc2ccccc2c1 | – | 11.2 µg/mL (≈ 31 µM) | 0 | 100% | –
O=C(Nc1ccc(Cl)cc1)NS(=O)(=O)c1ccc(Cl)c(Cl)c1 | – | 14.2 µg/mL (≈ 37.4 µM) | – | – | 100%
Cc1ccc(S(=O)(=O)NC(=O)Nc2ccc(O)cc2)cc1 | – | > 20 µg/mL | – | 10% | –
Cc1ccc(S(=O)(=O)NC(=O)Nc2ccc3ccccc3c2)cc1 | – | 28 µg/mL (≈ 82.3 µM) | – | 5% | –
Cc1ccc(S(=O)(=O)NC(=O)Nc2cccc3ccccc23)cc1 | – | > 20 µg/mL | – | 0% | –
Cc1cccc(S(=O)(=O)NC(=O)Nc2ccc(Cl)cc2)c1 | – | 4.3 µg/mL (≈ 13.2 µM) | – | – | 100%
COc1ccc(NC(=O)NS(=O)(=O)c2ccc(OC)cc2)cc1 | – | 15.3 µg/mL (≈ 45.5 µM) | – | 16% | –
Cc1ccc(S(=O)(=O)NC(=O)Nc2ccc(Cl)c([N+](=O)[O-])c2)cc1 | – | 15.8 µg/mL (≈ 42.7 µM) | – | 30% | –
Cc1ccc(S(=O)(=O)NC(=O)Nc2ccc(I)cc2)cc1 | 76% | 19.6 µg/mL (≈ 47.1 µM) | – | – | –
Cc1ccc(S(=O)(=O)NC(=O)Nc2ccc(Oc3ccccc3)cc2)cc1 | – | > 20 µg/mL | – | 0% | –
O=C(Nc1ccc(Cl)cc1)NS(=O)(=O)c1ccc(F)cc1 | 79% | 6.3 µg/mL (≈ 19.2 µM) | – | – | –
Cc1ccc(S(=O)(=O)NC(=O)Nc2ccc(Cl)cn2)cc1 | – | > 20 µg/mL | – | 43% | –
Cc1ccc(S(=O)(=O)NC(=O)Nc2ccc(Cl)c(Cl)c2)cc1 | – | 5.8 µg/mL (≈ 16.1 µM) | – | 100% | –
O=C(Nc1ccc(Cl)cc1)NS(=O)(=O)c1cccnc1 | – | 7.1 µg/mL (≈ 22.8 µM) | – | 3% | –
O=C(Nc1ccc(C(F)(F)F)cc1)NS(=O)(=O)c1ccccc1 | 81% | 6 µg/mL (≈ 17.4 µM) | – | – | –
Cc1ccc(S(=O)(=O)NC(=O)Nc2nc(Cl)cc(Cl)n2)cc1 | – | > 20 µg/mL | – | 0% | –
COc1ccc(S(=O)(=O)NC(=O)Nc2ccc(Cl)cc2)cc1 | – | 12.6 µg/mL (≈ 37 µM) | – | – | 100%
Cc1ccc(S(=O)(=O)NC(=O)NC2CCCCC2)cc1 [GLYCYCLAMIDE] | – | > 20 µg/mL | – | 56% | –

Reference: ChEMBL document CHEMBL1124898, “Novel agents effective against solid tumors: the diarylsulfonylureas. Synthesis, activities, and analysis of quantitative structure-activity relationships” (J Med Chem, 1990)
